Source: ChEMBL document CHEMBL1811858, “A class of oral N-[(1S,3S)-1-methyl-1,2,3,4-tetrahydro-β-carboline-3-carbonyl]- N'-(amino-acid-acyl)hydrazine: discovery, synthesis, in vitro anti-platelet aggregation/in vivo anti-thrombotic evaluation and 3D QSAR analysis” (Eur J Med Chem, 2011)

Columns and labels:
[1] = Antiplatelet activity in pig platelet assessed as inhibition of ADP-induced aggregation at 1.7 mM measured for 5 mins by aggregometry; type: functional, Sus scrofa; parameters: scale not given: the % may be the effect or the level left
[2] = Antiplatelet activity in pig platelet assessed as inhibition of platelet activating factor-induced aggregation at 1.7 mM measured for 5 mins by aggregometry; type: functional, Sus scrofa; parameters: scale not given: the % may be the effect or the level left
[3] = Antiplatelet activity in pig platelet assessed as inhibition of arachidonic acid-induced aggregation at 1.7 mM measured for 5 mins by aggregometry; type: functional, Sus scrofa; parameters: scale not given: the % may be the effect or the level left
[4] = tested on: Rattus norvegicus; experiment: Antithrombotic activity in pentobarbital sodium anesthetized Wistar rat assessed as thrombus weight at 160 umol/kg, po (reference value: 28.21=/-1.11 mg); type: functional
How it was run: (§1)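 Male Wistar rats (250–300 g) received test agents orally, dissolved in NS and kept on ice; NS served as the vehicle control. After 30 min, rats were anaesthetised with pentobarbital sodium (80.0 mg/kg, i.p.). The right carotid artery and left jugular vein were exposed and joined through a polyethylene tube holding a weighed 6 cm thread. Wet thrombus weight is reported as mean ± SD in mg.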

[5] = Antiplatelet activity in pig platelet assessed as inhibition of ADP-induced aggregation measured for 5 mins by aggregometry (reference value: 50.16 +/- 3.65%); type: functional, cell-based; conditions: Sus scrofa
[6] = Antiplatelet activity in pig platelet assessed as inhibition of platelet activating factor-induced aggregation measured for 5 mins by aggregometry (reference value: 52.30 +/- 1.78%); type: functional, cell-based; conditions: Sus scrofa
[7] = Antiplatelet activity in pig platelet assessed as inhibition of arachidonic acid-induced aggregation measured for 5 mins by aggregometry (reference value: 49.62 +/- 2.90%); type: functional, cell-based; conditions: Sus scrofa
[8] = tested on: Rattus norvegicus; experiment: Antithrombotic activity in pentobarbital sodium anesthetized Wistar rat assessed as decrease in thrombus weight at 10 nmol/kg, po (reference value: 28.21=/-1.11 mg); type: functional; how it was run: as §1
[9] = tested on: Rattus norvegicus; experiment: Antithrombotic activity in pentobarbital sodium anesthetized Wistar rat assessed as decrease in thrombus weight at 1 nmol/kg, po; type: functional; how it was run: as §1
[10] = tested on: Rattus norvegicus; experiment: Antithrombotic activity in pentobarbital sodium anesthetized Wistar rat assessed as decrease in thrombus weight at 0.1 nmol/kg, po; type: functional; how it was run: as §1
[11] = tested on: Rattus norvegicus; experiment: Antithrombotic activity in po dosed Wistar rat assessed as decrease in thrombus weight; type: functional, organism-based; how it was run: as §1
[12] = tested on: Rattus norvegicus; experiment: Antithrombotic activity in pentobarbital sodium anesthetized Wistar rat assessed as decrease in thrombus weight at 100 nmol/kg, po (reference value: 28.21=/-1.11 mg); type: functional; how it was run: as §1

Work on `CC(=O)Oc1ccccc1C(=O)O` [ASPIRIN] yielded an Activity [1] of 31.14%, an Activity [2] of 33.22% and an Activity [3] of 34.5%. It also gave an Activity [4] of 18.24 mg.

Work on `C[C@@H]1N[C@H](C(=O)NNC(=O)[C@@H](N)CCC(N)=O)Cc2c1[nH]c1ccccc21` yielded an IC50 [5] of 598 µM, an IC50 [6] of 267 µM and an IC50 [7] of 18.5 µM. For the same compound, the Activity [8] was 21.01 mg.

For `C[C@@H]1N[C@H](C(=O)NNC(=O)[C@@H](N)CO)Cc2c1[nH]c1ccccc21`, the IC50 [5] was 276 µM, the IC50 [6] was 119 µM and the IC50 [7] was 19.9 µM. It also gave an Activity [8] of 19.04 mg.

`CC[C@H](C)[C@H](N)C(=O)NNC(=O)[C@@H]1Cc2c([nH]c3ccccc23)[C@H](C)N1` gave an IC50 [5] of 51.1 µM, an IC50 [6] of 1.4 µM and an IC50 [7] of 2.4 µM. For the same compound, the Activity [8] was 20.62 mg.

With `CSCC[C@H](N)C(=O)NNC(=O)[C@@H]1Cc2c([nH]c3ccccc23)[C@H](C)N1` the IC50 [5] was 417 µM, the IC50 [6] was 52.9 µM and the IC50 [7] was 21.7 µM. For the same compound, the Activity [8] was 18.55 mg.

`CC(C)C[C@H](N)C(=O)NNC(=O)[C@@H]1Cc2c([nH]c3ccccc23)[C@H](C)N1` gave an IC50 [5] of 31.6 µM, an IC50 [6] of 1.2 µM and an IC50 [7] of 3.2 µM. The Activity [8] was 21.06 mg.

`C[C@@H]1N[C@H](C(=O)NNC(=O)[C@@H](N)CC(N)=O)Cc2c1[nH]c1ccccc21` showed an IC50 [5] of 609 µM, an IC50 [6] of 507 µM and an IC50 [7] of 19.7 µM. The Activity [8] was 20.42 mg.

For `C[C@@H]1N[C@H](C(=O)NNC(=O)[C@@H](N)[C@@H](C)O)Cc2c1[nH]c1ccccc21`, the IC50 [5] was 531 µM, the IC50 [6] was 31.9 µM and the IC50 [7] was 4.7 µM. The Activity [8] was 18.67 mg, the Activity [9] was 22.77 mg and the Activity [10] was 27.22 mg. The Activity [11] was “Dose-dependent effect”.

`C[C@@H]1N[C@H](C(=O)NNC(=O)[C@@H](N)Cc2ccc(O)cc2)Cc2c1[nH]c1ccccc21` gave an IC50 [5] of 152 µM, an IC50 [6] of 12.7 µM and an IC50 [7] of 13 µM. For the same compound, the Activity [8] was 20.24 mg.

In the case of `C[C@@H]1N[C@H](C(=O)NNC(=O)[C@@H]2CCCN2)Cc2c1[nH]c1ccccc21`, the IC50 [5] is reported as 166 µM, the IC50 [6] is reported as 134 µM and the IC50 [7] is reported as 20.6 µM. For the same compound, the Activity [8] was 20.39 mg.

For `CC(C)[C@H](N)C(=O)NNC(=O)[C@@H]1Cc2c([nH]c3ccccc23)[C@H](C)N1`, the IC50 [5] was 156 µM, the IC50 [6] was 50 µM and the IC50 [7] was 3.7 µM. For the same compound, the Activity [8] was 24.01 mg.

In the case of `C[C@@H]1N[C@H](C(=O)NNC(=O)[C@@H](N)Cc2cnc[nH]2)Cc2c1[nH]c1ccccc21`, the IC50 [5] is reported as 94.6 µM, the IC50 [6] is reported as 7.7 µM and the IC50 [7] is reported as 4.8 µM. For the same compound, the Activity [8] was 19.75 mg.

For `C[C@@H]1N[C@H](C(=O)NNC(=O)[C@@H](N)Cc2ccccc2)Cc2c1[nH]c1ccccc21`, the IC50 [5] was 307 µM, the IC50 [6] was 109 µM and the IC50 [7] was 7.1 µM. The Activity [8] was 21 mg.

`C[C@@H]1N[C@H](C(=O)NN)Cc2c1[nH]c1ccccc21` showed an IC50 [5] of 611 µM, an IC50 [6] of 111 µM and an IC50 [7] of 21.5 µM. The Activity [12] was 21.23 mg.

In the case of `C[C@H](N)C(=O)NNC(=O)[C@@H]1Cc2c([nH]c3ccccc23)[C@H](C)N1`, the IC50 [5] is reported as 118 µM, the IC50 [6] is reported as 162 µM and the IC50 [7] is reported as 20 µM. It also gave an Activity [8] of 20.06 mg.

Work on `C[C@@H]1N[C@H](C(=O)NNC(=O)[C@@H](N)CC(=O)OCc2ccccc2)Cc2c1[nH]c1ccccc21` yielded an IC50 [5] of 117 µM, an IC50 [6] of 196 µM and an IC50 [7] of 5.2 µM. It also gave an Activity [8] of 19.65 mg.

`C[C@@H]1N[C@H](C(=O)NNC(=O)CN)Cc2c1[nH]c1ccccc21` showed an IC50 [5] of 722 µM, an IC50 [6] of 348 µM and an IC50 [7] of 20.7 µM. The Activity [8] was 23.74 mg.

For `C[C@@H]1N[C@H](C(=O)NNC(=O)[C@@H](N)CCC(=O)OCc2ccccc2)Cc2c1[nH]c1ccccc21`, the IC50 [5] was 524 µM, the IC50 [6] was 362 µM and the IC50 [7] was 6.3 µM. It also gave an Activity [8] of 21.36 mg.

Compound `C[C@@H]1N[C@H](C(=O)NNC(=O)[C@@H](N)CCCCN)Cc2c1[nH]c1ccccc21` has an IC50 [5] of 321 µM, an IC50 [6] of 106 µM and an IC50 [7] of 3.4 µM. It also gave an Activity [8] of 18.97 mg.

Work on `C[C@@H]1N[C@H](C(=O)NNC(=O)[C@@H](N)Cc2c[nH]c3ccccc23)Cc2c1[nH]c1ccccc21` yielded an IC50 [5] of 21.7 µM, an IC50 [6] of 4.3 µM and an IC50 [7] of 0.6 µM. The Activity [8] was 18.87 mg.
